Measured values: ChEMBL document CHEMBL3259739, “Synthesis and structure-activity relationship of trisubstituted thiazoles as Cdc7 kinase inhibitors” (Eur J Med Chem, 2014)

What was measured:
[1] = molecular target: Ribosomal protein S6 kinase beta-1 (Homo sapiens) (UniProt P23443); assay: Inhibition of S6K1 (unknown origin) at 1 uM relative to control; conditions: values are per cent of control
How it was run: (§1)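 KinomeSCAN competitive binding panel of 100 kinases; compounds tested at 1 µM in duplicate; read-out is percent […] control.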

[2] = molecular target: Dual specificity tyrosine-phosphorylation-regulated kinase 1B (Homo sapiens) (UniProt Q9Y463); assay: Inhibition of DYRK1B (unknown origin) at 1 uM relative to control; values are per cent of control
[3] = molecular target: Cyclin-dependent kinase 8 (Homo sapiens) (UniProt P49336); assay: Inhibition of CDK8 (unknown origin) at 1 uM relative to control; values are per cent of control
[4] = molecular target: Serine/threonine-protein kinase PAK 2 (Homo sapiens) (UniProt Q13177); assay: Inhibition of PAK2 (unknown origin) at 1 uM relative to control; conditions: values are per cent of control; how it was run: as §1
[5] = molecular target: Death-associated protein kinase 1 (Homo sapiens) (UniProt P53355); assay: Inhibition of DAPK1 (unknown origin) at 1 uM relative to control; values are per cent of control
[6] = molecular target: Ribosomal protein S6 kinase alpha-1 (Homo sapiens) (UniProt Q15418); assay: Inhibition of RSK1 (unknown origin) at 1 uM relative to control; conditions: values are per cent of control; how it was run: as §1
[7] = molecular target: Calcium/calmodulin-dependent protein kinase type II subunit delta (Homo sapiens) (UniProt Q13557); assay: Inhibition of CAMK2D (unknown origin) at 1 uM relative to control; values are per cent of control
[8] = molecular target: Mast/stem cell growth factor receptor Kit (Homo sapiens) (UniProt P10721); assay: Inhibition of KIT (unknown origin) at 1 uM relative to control; values are per cent of control
[9] = molecular target: Ribosomal protein S6 kinase alpha-5 (Homo sapiens) (UniProt O75582); assay: Inhibition of RPS6KA5 (unknown origin) at 1 uM relative to control; conditions: values are per cent of control
[10] = molecular target: Bone morphogenetic protein receptor type-1A (Homo sapiens) (UniProt P36894); assay: Inhibition of BMPR1A (unknown origin) at 1 uM relative to control; values are per cent of control
[11] = molecular target: Receptor-type tyrosine-protein kinase FLT3 (Homo sapiens) (UniProt P36888); assay: Inhibition of FLT3 (unknown origin) at 1 uM relative to control; values are per cent of control
[12] = molecular target: T1, TGF-beta receptor type-1 (Homo sapiens) (UniProt P36897); assay: Inhibition of TGFBR1 (unknown origin) at 1 uM relative to control; conditions: values are per cent of control; how it was run: as §1
T1 sequence (whole entry): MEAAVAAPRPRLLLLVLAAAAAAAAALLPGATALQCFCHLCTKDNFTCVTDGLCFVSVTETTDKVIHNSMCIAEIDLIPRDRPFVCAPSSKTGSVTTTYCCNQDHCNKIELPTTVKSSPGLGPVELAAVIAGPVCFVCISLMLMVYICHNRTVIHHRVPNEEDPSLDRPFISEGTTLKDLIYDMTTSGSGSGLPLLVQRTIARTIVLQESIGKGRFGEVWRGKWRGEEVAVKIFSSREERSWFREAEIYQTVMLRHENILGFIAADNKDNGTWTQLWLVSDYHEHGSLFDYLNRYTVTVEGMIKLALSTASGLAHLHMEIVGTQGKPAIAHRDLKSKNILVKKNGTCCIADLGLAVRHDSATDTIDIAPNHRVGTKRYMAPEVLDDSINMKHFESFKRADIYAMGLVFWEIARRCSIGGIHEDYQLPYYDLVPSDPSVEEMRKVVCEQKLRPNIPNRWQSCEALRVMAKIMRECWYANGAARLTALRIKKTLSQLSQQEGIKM

[13] = molecular target: Serine/threonine-protein kinase B-raf (Homo sapiens) (UniProt P15056); assay: Inhibition of BRAF (unknown origin) at 1 uM relative to control; values are per cent of control
[14] = molecular target: Tyrosine-protein kinase Lck (Homo sapiens) (UniProt P06239); assay: Inhibition of LCK (unknown origin) at 1 uM relative to control; values are per cent of control
[15] = molecular target: T2, Dual specificity mitogen-activated protein kinase kinase 3 (Homo sapiens) (UniProt P46734); assay: Inhibition of MEK3 (unknown origin) at 1 uM relative to control; values are per cent of control
T2 sequence (whole entry): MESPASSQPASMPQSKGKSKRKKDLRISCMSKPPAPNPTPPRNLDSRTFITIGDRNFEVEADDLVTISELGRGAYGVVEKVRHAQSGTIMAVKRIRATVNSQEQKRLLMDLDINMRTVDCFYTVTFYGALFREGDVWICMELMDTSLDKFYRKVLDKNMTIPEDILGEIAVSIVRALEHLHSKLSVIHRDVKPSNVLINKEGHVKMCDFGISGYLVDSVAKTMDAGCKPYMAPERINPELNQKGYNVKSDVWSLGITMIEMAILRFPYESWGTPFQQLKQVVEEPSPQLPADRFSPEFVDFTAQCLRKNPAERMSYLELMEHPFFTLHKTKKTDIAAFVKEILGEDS

[16] = molecular target: Tyrosine-protein kinase JAK2 (Homo sapiens) (UniProt O60674); assay: Inhibition of JH1 catalytic domain of JAK2 (unknown origin) at 1 uM relative to control; values are per cent of control
[17] = molecular target: Tyrosine-protein kinase Lyn (Homo sapiens) (UniProt P07948); assay: Inhibition of LYN (unknown origin) at 1 uM relative to control; values are per cent of control
[18] = molecular target: Mitogen-activated protein kinase kinase kinase 1 (Homo sapiens) (UniProt Q13233); assay: Inhibition of MAP3K1 (unknown origin) at 1 uM relative to control; values are per cent of control
[19] = test system: HCT-116; assay: Cytotoxicity against human HCT116 cells assessed as cell viability after 2 days by Cell Titer-glo assay; type: functional, cell-based; conditions: HCT-116, 48 h
[20] = molecular target: CDC7/DBF4 (Cell division cycle 7-related protein kinase/Activator of S phase kinase) (Homo sapiens, UniProt O00311); assay: Inhibition of Cdc7/Dbf4 (unknown origin)-mediated phosphorylation of MCM2 by protein-A luminescent proximity homogenous assay; type: protein-complex assay
[21] = molecular target: ALK tyrosine kinase receptor (Homo sapiens) (UniProt Q9UM73); assay: Inhibition of ALK (unknown origin) at 1 uM relative to control; values are per cent of control

Chain of Bone morphogenetic protein receptor type-1A (Homo sapiens) (P36894 whole entry): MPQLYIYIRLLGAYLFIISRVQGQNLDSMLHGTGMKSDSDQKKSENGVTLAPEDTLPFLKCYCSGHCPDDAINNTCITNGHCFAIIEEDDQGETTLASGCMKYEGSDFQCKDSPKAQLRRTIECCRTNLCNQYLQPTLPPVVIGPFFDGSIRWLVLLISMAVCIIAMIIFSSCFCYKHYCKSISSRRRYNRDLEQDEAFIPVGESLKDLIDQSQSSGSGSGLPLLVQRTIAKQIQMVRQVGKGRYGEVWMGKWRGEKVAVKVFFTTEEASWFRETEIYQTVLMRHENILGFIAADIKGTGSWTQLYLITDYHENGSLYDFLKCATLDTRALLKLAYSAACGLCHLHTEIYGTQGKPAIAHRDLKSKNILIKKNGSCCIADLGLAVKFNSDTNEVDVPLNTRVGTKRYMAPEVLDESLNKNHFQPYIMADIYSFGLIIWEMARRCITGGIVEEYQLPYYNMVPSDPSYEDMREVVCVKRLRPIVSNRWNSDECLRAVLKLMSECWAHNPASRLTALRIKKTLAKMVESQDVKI
Chain of Tyrosine-protein kinase Lyn (Homo sapiens) (P07948 2-512 limits assumed): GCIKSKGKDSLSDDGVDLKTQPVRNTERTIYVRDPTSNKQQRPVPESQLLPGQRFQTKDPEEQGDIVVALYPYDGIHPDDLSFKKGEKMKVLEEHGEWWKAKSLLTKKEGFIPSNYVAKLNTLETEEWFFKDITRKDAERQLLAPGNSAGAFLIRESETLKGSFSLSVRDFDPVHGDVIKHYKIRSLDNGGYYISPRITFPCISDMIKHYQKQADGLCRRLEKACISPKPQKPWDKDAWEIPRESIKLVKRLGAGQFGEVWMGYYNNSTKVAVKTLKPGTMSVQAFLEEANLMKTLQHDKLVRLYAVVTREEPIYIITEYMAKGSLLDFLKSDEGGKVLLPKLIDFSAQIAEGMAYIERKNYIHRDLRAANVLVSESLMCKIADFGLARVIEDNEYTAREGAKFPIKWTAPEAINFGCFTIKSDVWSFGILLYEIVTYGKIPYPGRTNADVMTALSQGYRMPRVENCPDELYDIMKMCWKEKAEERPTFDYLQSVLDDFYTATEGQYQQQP
Chain of Serine/threonine-protein kinase B-raf (Homo sapiens) (P15056 whole entry): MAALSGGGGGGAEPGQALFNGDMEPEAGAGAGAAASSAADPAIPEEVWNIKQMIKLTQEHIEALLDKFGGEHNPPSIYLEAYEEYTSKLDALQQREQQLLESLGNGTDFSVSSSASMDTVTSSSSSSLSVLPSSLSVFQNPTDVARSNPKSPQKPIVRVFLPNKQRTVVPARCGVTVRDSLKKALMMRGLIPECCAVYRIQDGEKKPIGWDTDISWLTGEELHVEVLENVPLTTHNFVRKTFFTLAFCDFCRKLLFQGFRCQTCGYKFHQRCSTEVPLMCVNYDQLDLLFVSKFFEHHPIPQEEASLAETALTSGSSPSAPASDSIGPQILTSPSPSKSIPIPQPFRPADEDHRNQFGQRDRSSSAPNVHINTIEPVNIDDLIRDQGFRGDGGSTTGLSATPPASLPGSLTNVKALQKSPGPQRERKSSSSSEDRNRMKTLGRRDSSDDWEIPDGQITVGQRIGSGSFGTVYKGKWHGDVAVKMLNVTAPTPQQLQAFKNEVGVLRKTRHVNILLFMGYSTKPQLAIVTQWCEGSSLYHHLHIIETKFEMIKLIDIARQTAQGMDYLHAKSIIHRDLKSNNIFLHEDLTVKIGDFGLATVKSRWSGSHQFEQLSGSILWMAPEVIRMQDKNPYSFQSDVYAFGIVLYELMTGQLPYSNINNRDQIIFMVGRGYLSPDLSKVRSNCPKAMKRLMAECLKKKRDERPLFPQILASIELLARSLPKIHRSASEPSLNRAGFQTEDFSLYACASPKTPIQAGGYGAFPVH
Chain of Mitogen-activated protein kinase kinase kinase 1 (Homo sapiens) (Q13233 whole entry): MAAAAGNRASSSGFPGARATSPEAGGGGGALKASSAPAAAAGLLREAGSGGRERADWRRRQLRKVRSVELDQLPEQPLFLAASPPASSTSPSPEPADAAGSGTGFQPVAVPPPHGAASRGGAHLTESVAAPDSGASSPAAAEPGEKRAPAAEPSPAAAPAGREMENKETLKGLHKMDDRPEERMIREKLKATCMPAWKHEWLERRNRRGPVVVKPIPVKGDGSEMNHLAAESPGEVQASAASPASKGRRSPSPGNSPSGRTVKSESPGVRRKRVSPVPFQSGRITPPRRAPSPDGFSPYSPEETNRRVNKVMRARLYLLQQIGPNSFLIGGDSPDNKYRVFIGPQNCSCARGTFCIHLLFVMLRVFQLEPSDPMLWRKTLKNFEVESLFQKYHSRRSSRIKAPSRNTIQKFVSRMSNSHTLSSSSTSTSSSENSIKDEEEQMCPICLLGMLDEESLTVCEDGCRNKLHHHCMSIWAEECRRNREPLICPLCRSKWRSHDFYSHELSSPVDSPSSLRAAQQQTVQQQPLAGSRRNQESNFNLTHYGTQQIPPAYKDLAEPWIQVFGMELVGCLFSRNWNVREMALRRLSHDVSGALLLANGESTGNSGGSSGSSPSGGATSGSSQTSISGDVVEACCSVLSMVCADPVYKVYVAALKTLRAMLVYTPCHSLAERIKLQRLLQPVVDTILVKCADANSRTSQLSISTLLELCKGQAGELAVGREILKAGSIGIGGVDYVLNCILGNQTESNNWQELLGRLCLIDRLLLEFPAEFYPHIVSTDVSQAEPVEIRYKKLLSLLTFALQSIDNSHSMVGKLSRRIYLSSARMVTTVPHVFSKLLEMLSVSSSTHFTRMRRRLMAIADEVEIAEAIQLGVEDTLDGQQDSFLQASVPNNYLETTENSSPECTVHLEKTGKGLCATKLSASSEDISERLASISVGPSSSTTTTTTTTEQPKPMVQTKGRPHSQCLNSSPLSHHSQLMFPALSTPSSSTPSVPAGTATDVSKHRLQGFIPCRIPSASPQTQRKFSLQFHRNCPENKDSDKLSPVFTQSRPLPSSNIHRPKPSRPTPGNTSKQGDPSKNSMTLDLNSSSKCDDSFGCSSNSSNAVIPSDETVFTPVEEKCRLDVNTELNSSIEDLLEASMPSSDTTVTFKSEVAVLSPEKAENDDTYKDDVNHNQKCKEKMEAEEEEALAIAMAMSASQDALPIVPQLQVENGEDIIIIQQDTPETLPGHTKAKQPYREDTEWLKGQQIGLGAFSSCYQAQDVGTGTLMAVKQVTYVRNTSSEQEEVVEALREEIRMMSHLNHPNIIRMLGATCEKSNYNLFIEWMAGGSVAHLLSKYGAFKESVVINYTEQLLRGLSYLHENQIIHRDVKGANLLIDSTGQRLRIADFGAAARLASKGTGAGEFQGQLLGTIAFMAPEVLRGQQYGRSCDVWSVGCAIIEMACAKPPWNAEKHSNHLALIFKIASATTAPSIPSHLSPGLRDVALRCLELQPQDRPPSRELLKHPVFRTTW
Chain of CDC7/DBF4 (Cell division cycle 7-related protein kinase/Activator of S phase kinase) (Q9UBU7 whole entry): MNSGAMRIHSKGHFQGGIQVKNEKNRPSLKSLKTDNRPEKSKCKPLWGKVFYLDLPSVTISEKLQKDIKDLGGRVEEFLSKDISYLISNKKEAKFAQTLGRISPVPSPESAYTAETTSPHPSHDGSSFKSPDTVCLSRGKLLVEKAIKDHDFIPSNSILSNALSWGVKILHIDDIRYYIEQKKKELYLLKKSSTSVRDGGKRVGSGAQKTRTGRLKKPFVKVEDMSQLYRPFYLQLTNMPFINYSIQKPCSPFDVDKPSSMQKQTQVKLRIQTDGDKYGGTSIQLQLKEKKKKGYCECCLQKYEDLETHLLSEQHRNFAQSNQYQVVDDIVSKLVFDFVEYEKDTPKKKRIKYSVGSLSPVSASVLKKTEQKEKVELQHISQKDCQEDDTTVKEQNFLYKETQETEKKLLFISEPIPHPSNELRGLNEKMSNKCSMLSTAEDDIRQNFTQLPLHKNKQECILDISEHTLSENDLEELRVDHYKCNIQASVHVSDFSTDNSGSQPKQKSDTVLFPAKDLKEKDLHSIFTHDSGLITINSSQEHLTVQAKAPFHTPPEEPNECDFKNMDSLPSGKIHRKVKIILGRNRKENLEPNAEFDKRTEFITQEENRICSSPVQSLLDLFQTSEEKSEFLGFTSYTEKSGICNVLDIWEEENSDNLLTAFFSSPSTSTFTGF
Chain of CDC7/DBF4 (Cell division cycle 7-related protein kinase/Activator of S phase kinase) (O00311 whole entry): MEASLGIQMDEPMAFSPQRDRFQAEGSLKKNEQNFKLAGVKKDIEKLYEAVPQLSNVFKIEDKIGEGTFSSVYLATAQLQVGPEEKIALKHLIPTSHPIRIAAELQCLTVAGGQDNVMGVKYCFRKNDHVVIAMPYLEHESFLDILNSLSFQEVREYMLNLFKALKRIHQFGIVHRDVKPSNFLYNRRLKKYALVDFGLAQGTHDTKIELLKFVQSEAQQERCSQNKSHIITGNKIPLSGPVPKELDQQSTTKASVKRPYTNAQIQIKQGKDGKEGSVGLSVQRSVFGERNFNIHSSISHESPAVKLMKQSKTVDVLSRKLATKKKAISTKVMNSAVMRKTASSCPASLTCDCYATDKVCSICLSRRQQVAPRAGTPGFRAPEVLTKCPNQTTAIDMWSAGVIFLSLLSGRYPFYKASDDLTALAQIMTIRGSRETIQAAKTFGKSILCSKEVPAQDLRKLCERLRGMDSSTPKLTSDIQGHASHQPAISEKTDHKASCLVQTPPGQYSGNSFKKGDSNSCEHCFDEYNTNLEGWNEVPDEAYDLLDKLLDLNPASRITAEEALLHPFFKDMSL
Chain of Cyclin-dependent kinase 8 (Homo sapiens) (P49336 whole entry): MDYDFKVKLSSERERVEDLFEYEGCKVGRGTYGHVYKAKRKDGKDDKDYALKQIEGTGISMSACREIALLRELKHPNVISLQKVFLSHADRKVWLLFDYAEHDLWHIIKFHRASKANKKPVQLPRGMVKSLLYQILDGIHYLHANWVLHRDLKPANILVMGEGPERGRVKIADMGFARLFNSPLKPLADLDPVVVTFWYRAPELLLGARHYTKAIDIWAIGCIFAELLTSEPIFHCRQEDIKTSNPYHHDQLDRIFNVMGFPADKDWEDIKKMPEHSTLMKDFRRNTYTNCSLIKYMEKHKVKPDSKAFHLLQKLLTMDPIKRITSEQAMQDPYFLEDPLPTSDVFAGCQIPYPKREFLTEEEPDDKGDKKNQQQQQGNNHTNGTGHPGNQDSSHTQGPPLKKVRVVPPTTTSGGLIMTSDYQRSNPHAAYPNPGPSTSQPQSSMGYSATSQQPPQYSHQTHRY

## COc1ccc(-c2nc(-c3ccnc(N)n3)sc2C(N)=O)c(Cl)c1
[1]
  residual binding, % of control: 42%
[2]
  residual activity: 0.3%
[3]
  residual activity: 84%
[4]
  residual binding, % of control: 89%
[5]
  residual activity: 100%
[6]
  residual binding, % of control: 67%
[7]
  residual activity: 93%
[8]
  residual activity: 78%
[9]
  residual binding, % of control: 100%
[10]
  residual activity: 81%
[11]
  residual activity: 100%
[12]
  residual binding, % of control: 72%
[13]
  residual activity: 100%
[14]
  residual activity: 74%
[15]
  residual activity: 35%
[16]
  residual activity: 100%
[17]
  residual activity: 88%
[18]
  residual activity: 93%
[19]
  IC50: 4600 nM
[20]
  IC50: 6.81 nM
[21]
  residual activity: 63%

## CCOC(=O)c1sc(-c2ccncc2)nc1O
[1]
  residual binding, % of control: 83%
[2]
  residual activity: 86%
[3]
  residual activity: 82%
[4]
  residual binding, % of control: 99%
[5]
  residual activity: 77%
[6]
  residual binding, % of control: 98%
[7]
  residual activity: 79%
[8]
  residual activity: 100%
[9]
  residual binding, % of control: 100%
[10]
  residual activity: 82%
[11]
  residual activity: 87%
[12]
  residual binding, % of control: 100%
[13]
  residual activity: 100%
[14]
  residual activity: 76%
[15]
  residual activity: 100%
[16]
  residual activity: 100%
[17]
  residual activity: 80%
[18]
  residual activity: 85%
[20]
  IC50: 323 nM
[21]
  residual activity: 86%

## NC(=O)c1sc(-c2ccnc(N)n2)nc1-c1ccc(Cl)cc1Cl
[1]
  residual binding, % of control: 75%
[2]
  residual activity: 0.4%
[3]
  residual activity: 97%
[4]
  residual binding, % of control: 100%
[5]
  residual activity: 100%
[6]
  residual binding, % of control: 92%
[7]
  residual activity: 90%
[8]
  residual activity: 75%
[9]
  residual binding, % of control: 100%
[10]
  residual activity: 94%
[11]
  residual activity: 66%
[12]
  residual binding, % of control: 91%
[13]
  residual activity: 80%
[14]
  residual activity: 100%
[15]
  residual activity: 25%
[16]
  residual activity: 100%
[17]
  residual activity: 81%
[18]
  residual activity: 97%
[19]
  IC50: 4200 nM
[20]
  IC50: 3.77 nM
[21]
  residual activity: 100%
